Experimental findings from publication PMC11959935 (Acta Pharmaceutica Sinica. B, 2025) are described below.

The subject of test [1] is GL261 glioma allograft. The test can be described thus: PET imaging of orthotopic GL261 glioma allograft mouse models. In kind it is in vivo. The method, boiled down:
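Mice under isoflurane (1.5%, 0.4 L/min) in a stereotactic frame received mouse GL261 glioma cells (suspension 1 × 10^5 cells/mL) through a drilled hole by Hamilton syringe; controls received PBS. After 10 days, tumours were confirmed by T2-weighted MRI and [18F]FET PET (11.1 MBq), then the radiotracer was given i.v. T/N ratio was lesion SUV over contralateral normal brain.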

In test [2] the test system is epileptic focus. In words: Pilot clinical PET imaging in a patient with temporal lobe epilepsy. In kind it is in vivo, human.

Take `N[C@@H](Cc1ccc(OCC[18F])cc1)C(=O)O` [[^18F]FET, ^18F-fluoro-ethyl-tyrosine]: the T/N ratio in test [1] was 1.17 ± 0.02.
Take `CCOC(=O)c1ncn2c1CN(C)C(=O)c1cc([18F])ccc1-2` [[^18F]FMZ]: the “SUVmean in epileptic focus” value in test [2] is on record as 0.54 ± 0.28.
